Assay results from ChEMBL document CHEMBL4673404, “Covalent Inhibition of Wild-Type HIV-1 Reverse Transcriptase Using a Fluorosulfate Warhead” (ACS Med Chem Lett, 2021).

Assays:
[1] = Cytotoxicity against human MT2 cells assessed as cell growth inhibition after 5 days by MTT assay; assay type: cell-based; conditions: time 5 day
Summary of the method: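 Human MT-2 T-cells were used in the same assay as the HIV-1 IIIB infection-protection test. CC50 was taken as the concentration inhibiting MT-2 cell growth by 50%, with measurements in triplicate.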

[2] = biological target: T1, Human immunodeficiency virus type 1 reverse transcriptase (Human immunodeficiency virus 1, UniProt Q72547); experiment: Covalent inhibition of recombinant wild type HIV-1 reverse transcriptase using poly(rA)350/oligo(dT)16 as template/primer preincubated followed by substrate addition measured after 30 mins by pico-green reagent based fluorescence analysis
[3] = Covalent inhibition of HIV-1 reverse transcriptase Tyr181Cys mutant; design: species or system Human immunodeficiency virus 1
[4] = biological target: T1, Human immunodeficiency virus type 1 reverse transcriptase; experiment: Covalent inhibition of recombinant wild type HIV-1 reverse transcriptase using poly(rA)350/oligo(dT)16 as template/primer preincubated followed by substrate addition measured after 48 hrs by pico-green reagent based fluorescence analysis
Summary of the method: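 Recombinant WT HIV-1 RT preincubated with inhibitor or DMSO control (1 h for line 3, 48 h for line 4). Substrate solution with r(A)350 template and d(T)16 primer then added, reacted 30 min at room temperature, and quenched with EDTA. Product quantified with PicoGreen by fluorescence (ex 485, em 520 nm). Triplicate runs, normalized to DMSO controls to give IC50.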

[5] = biological target: T1, Human immunodeficiency virus type 1 reverse transcriptase; experiment: Inhibition of recombinant wild type HIV-1 reverse transcriptase using poly(rA)350/oligo(dT)16 as template/primer preincubated for 1 hr followed by substrate addition measured after 30 mins by pico-green reagent based fluorescence analysis
Summary of the method: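 Recombinant wild-type HIV-1 RT preincubated 1 h with inhibitor or DMSO. Substrate of r(A)350 template and d(T)16 primer then added, 30 min at room temperature. Quenched with EDTA, product detected with PicoGreen by fluorescence (ex 485/em 520 nm). Triplicate runs, normalized to DMSO controls to give IC50.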

SMILES	CC50 at 120 h [1]	IC50 [2]	IC50 [3]	IC50 [4]	IC50 [5]
N#Cc1cc(Cl)cc(Oc2cc(OS(=O)(=O)F)ccc2OCCn2ccc(=O)[nH]c2=O)c1	100000 nM	–	–	–	–
N#Cc1ccc2c(Oc3ccc(OS(=O)(=O)F)cc3OCCn3ccc(=O)[nH]c3=O)cccc2c1	62000 nM	82.3 nM	–	–	–
N#Cc1cc(Cl)cc(Oc2ccc(OS(=O)(=O)F)cc2Cl)c1	50000 nM	4900 nM	–	–	–
N#C/C=C/c1cc(F)cc(Oc2ccc(OS(=O)(=O)F)cc2OCCn2ccc(=O)[nH]c2=O)c1	42000 nM	150 nM	–	–	–
N#C/C=C/c1cc(Cl)cc(Oc2ccc(OS(=O)(=O)F)cc2OCCn2ccc(=O)[nH]c2=O)c1	45000 nM	119 nM	–	–	–
N#Cc1cc(Cl)cc(Oc2ccc(OS(=O)(=O)F)cc2OCCn2ccc(=O)[nH]c2=O)c1	66000 nM	103 nM	45 nM	163 nM	–
Cn1c(=O)ccn(CCOc2cc(S(=O)(=O)F)ccc2Oc2cc(Cl)cc(C#N)c2)c1=O	60000 nM	375 nM	–	–	–
N#Cc1cc2c(Oc3ccc(OS(=O)(=O)F)cc3OCCn3ccc(=O)[nH]c3=O)cc(F)cn2c1	55000 nM	64 nM	63 nM	429 nM	–
Cc1cc(/C=C/C#N)cc(C)c1Nc1ccnc(Nc2ccc(C#N)cc2)n1 [RILPIVIRINE]	8000 nM	38 nM	–	–	–
N#Cc1cc2c(Oc3ccc(OS(=O)(=O)F)cc3OCCn3ccc(=O)[nH]c3=O)cc(Cl)cn2c1	26000 nM	42.4 nM	41 nM	–	–
N#Cc1cc(Cl)cc(Oc2ccc(S(=O)(=O)F)cc2OCCn2ccc(=O)[nH]c2=O)c1	90000 nM	5000 nM	–	–	–
N#C/C=C/c1cc(Cl)cc(Oc2ccc(Cl)cc2OCCn2ccc(=O)[nH]c2=O)c1	10000 nM	–	–	–	3 nM
N#Cc1cc(Cl)cc(Oc2cc(OS(=O)(=O)F)ccc2Cl)c1	78000 nM	833 nM	–	–	–
N#Cc1ccc2c(Oc3ccc(OS(=O)(=O)F)cc3OCCn3ccc(=O)[nH]c3=O)cc(Cl)cc2c1	15000 nM	14.7 nM	–	–	–
Cc1ccnc2c1NC(=O)c1cccnc1N2C1CC1 [NEVIRAPINE]	> 100000 nM	–	–	–	–
Cn1c(=O)ccn(CCOc2cc(OS(=O)(=O)F)ccc2Oc2cccn3cc(C#N)cc23)c1=O	75000 nM	164 nM	202 nM	1110 nM	–
Cn1c(=O)ccn(CCOc2cc(OS(=O)(=O)F)ccc2Oc2cc(Cl)cc(C#N)c2)c1=O	40000 nM	246 nM	–	–	–
